Laboratory results: ChEMBL document CHEMBL2163314, “Potent aminocyclitol glucocerebrosidase inhibitors are subnanomolar pharmacological chaperones for treating gaucher disease” (J Med Chem, 2012)
Substitutions are numbered along the chain they refer to. Active and inactive are the calls of the source. No cut-off for these calls is given here.

Tests used:
[1] = molecular target: T1, Alpha-galactosidase A (Homo sapiens) (UniProt P06280); test: Inhibition of lysosomal alpha-galactosidase in human fibroblast at 50 uM after 24 hrs
T1 sequence (whole entry): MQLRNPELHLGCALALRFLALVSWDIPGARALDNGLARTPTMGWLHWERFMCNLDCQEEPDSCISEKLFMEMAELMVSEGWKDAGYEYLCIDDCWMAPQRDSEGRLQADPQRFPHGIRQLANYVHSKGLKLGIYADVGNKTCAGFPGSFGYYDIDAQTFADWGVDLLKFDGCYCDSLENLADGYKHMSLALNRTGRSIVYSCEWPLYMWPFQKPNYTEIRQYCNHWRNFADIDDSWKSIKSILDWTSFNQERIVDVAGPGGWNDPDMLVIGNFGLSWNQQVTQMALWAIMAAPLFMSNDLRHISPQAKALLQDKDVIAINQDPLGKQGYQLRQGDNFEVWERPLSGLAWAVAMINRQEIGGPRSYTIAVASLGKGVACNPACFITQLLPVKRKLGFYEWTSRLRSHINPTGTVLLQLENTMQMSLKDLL
In short: (§1)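 Wild-type human fibroblasts (DMEM, 10% FBS, passages 14–30) were plated overnight, then exposed to compound in fresh medium for 24 h at 37 °C, 5% CO2. Lysosomal enzyme activity was then assayed in intact monolayers after the medium was removed. Triplicate determinations.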

[2] = tested on: T2, Lysosomal acid glucosylceramidase (Homo sapiens), P04062 [N409S]; test: Agonist activity at glucosylceramidase N370S mutant in lymphoblast obtained from gauchers patient using 4-methylumbelliferyl-beta-D-glucopyranoside as substrate preincubated at 1 to 5000 nM for 3 days measured 2 hrs post substrate addition by fluorescence assay relative to untreated control; type: functional
T2 sequence (whole entry): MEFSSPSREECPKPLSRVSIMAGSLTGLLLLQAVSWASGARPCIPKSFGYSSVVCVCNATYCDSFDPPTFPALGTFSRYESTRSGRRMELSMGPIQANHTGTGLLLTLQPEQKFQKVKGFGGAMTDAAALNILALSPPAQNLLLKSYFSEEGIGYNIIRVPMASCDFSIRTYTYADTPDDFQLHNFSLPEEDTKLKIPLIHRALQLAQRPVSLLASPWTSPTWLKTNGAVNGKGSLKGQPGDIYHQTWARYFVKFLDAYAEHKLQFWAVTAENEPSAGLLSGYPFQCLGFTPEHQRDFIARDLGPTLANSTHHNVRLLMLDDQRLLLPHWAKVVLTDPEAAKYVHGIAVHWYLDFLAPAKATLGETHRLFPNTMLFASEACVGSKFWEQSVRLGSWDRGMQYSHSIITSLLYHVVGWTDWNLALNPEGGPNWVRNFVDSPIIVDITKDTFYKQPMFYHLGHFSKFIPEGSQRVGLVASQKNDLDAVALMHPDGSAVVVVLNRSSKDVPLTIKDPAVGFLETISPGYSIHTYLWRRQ
In short: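 Patient-derived N370S homozygous lymphoblasts (RPMI-1640, 15% FBS, 37 °C, 5% CO2; passages 5–16) seeded at 2 × 10^5 cells/well, exposed to compound for 3 days. Cells washed in PBS and lysed in water by sonication. Homogenate incubated with 6 mM 4-MU-β-glucoside in 0.1 M citrate phosphate pH 5.2 with 0.25% taurocholate and 0.1% Triton X-100, 37 °C, 2 h. Fluorescence read at 355/460 nm; activity normalized to untreated cells; triplicate.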

[3] = tested on: Saccharomyces cerevisiae; test: Inhibition of bakers yeast alpha-glucosidase at100 uM
[4] = molecular target: Lysosomal alpha-glucosidase (Homo sapiens) (UniProt P10253); test: Inhibition of lysosomal alpha-glucosidase in human fibroblast at 50 uM after 24 hrs; in short: as §1
[5] = molecular target: T3, Lysosomal acid glucosylceramidase (Homo sapiens, UniProt P04062); test: Competitive inhibition of recombinant Imiglucerase using 4-methylumbelliferyl-beta-D-glucopyranoside as substrate preincubated for 30 mins before substrate addition at pH 7.0 by Dixon plot assay
T3 sequence (P04062 whole entry): T2 sequence (whole entry) with S409N

[6] = Cytotoxicity against human fibroblasts at 5 uM; type: cell-based; conditions: fibroblast
[7] = Cytotoxicity against human fibroblasts at 50 uM; type: cell-based; conditions: fibroblast
[8] = molecular target: T4, Lysosomal acid glucosylceramidase (Homo sapiens) (UniProt P04062); test: Inhibition of lysosomal beta-glucosidase in human fibroblast using 4-methylumbelliferyl-beta-D-glucopyranoside as substrate preincubated at 5 uM for 24 hrs before substrate addition measured after 2 hrs by fluorimetry
T4 sequence (whole entry): T2 sequence (whole entry) with S409N
In short: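 Wild-type human fibroblasts (DMEM, 10% FBS; passages 14–30) plated overnight, then compound in fresh medium for 24 h at 37 °C, 5% CO2. Intact washed monolayers given PBS plus 200 mM acetate pH 4.0 and 5 mM 4-MU-β-glucoside, 37 °C for 2 h. Stopped by lysis in glycine/NaOH pH 10.6. Fluorescence at 355/460 nm; triplicate.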

[9] = molecular target: Lysosomal alpha-glucosidase (Homo sapiens) (UniProt P10253); test: Inhibition of lysosomal alpha-glucosidase in human fibroblast at 5 uM after 24 hrs

SMILES	inhibition [1]	Activity [2]	inhibition [3]	inhibition [4]	IC50 [5] [nM]	Activity [6]	Activity [7]	inhibition [8] [%]	inhibition [9]
CCCCCCCCCN[C@@H]1[C@H](O)[C@@H](O)[C@H](O)[C@@H](O)[C@@H]1O	inactive	inactive	inactive	inactive	24900				
CCCCCCCCCN[C@H]1[C@H](O)[C@@H](O)[C@H](O)[C@@H](O)[C@@H]1OCCCCCCCCC.Cl			inactive		170	Non-toxic	Toxic	> 39	< 16%
CCCCCCCCCN[C@H]1[C@H](O)[C@@H](O)[C@H](O)[C@@H](O)[C@@H]1O	inactive	inactive	inactive	inactive	780				
CCCCCCCCCN[C@H]1[C@H](O)[C@@H](O)[C@H](O)[C@@H](O)[C@H]1OCCCCCCCCC.Cl			inactive		5	Non-toxic	Toxic	> 39	inactive
CCCCCCCCCN[C@@H]1[C@H](O)[C@H](O)[C@@H](O)[C@H](O)[C@H]1O.Cl	inactive		inactive	inactive	25			> 39	
CCCCCCCCCN[C@H]1[C@H](O)[C@@H](O)[C@H](O)[C@@H](O)[C@@H]1OC.Cl	inactive		inactive	inactive	670				
CCCCCCCCCN(CCCCCCCCC)[C@@H]1[C@H](O)[C@H](O)[C@@H](O)[C@H](O)[C@H]1O.Cl		inactive	inactive		530	Non-toxic	Toxic	> 39	< 16%
CCCCCCCCCN[C@H]1[C@H](O)[C@@H](O)[C@H](O)[C@@H](O)[C@H]1OC.Cl	inactive		inactive	inactive	19			> 39	
CCCCCCCCCO[C@H]1[C@@H](N)[C@H](O)[C@@H](O)[C@H](O)[C@H]1O.Cl	inactive		inactive	inactive	120			> 39	
